# Measured values as given in PMC7452664 (International Journal for Parasitology: Drugs and Drug …, 2020).
# Entries after “also recorded” stand apart in the source; their conditions may differ. Read-outs that look alike come from different tables or passages of the source.
# Assays:
# [1] = test system: P. falciparum 3D7 intraerythrocytic stage; test: P. falciparum growth inhibition assay; assay type: cell-based, Plasmodium falciparum; conditions: for IC50: 3D7, 48 h, read-out: IC50 P. falciparum
# In short: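 Sorbitol-synchronized 3D7 rings in RBCs at 3% hematocrit, 0.8% parasitemia. Exposed 48 h at 37 °C (5% CO2, 2% O2, 93% N2), in triplicate. Chloroquine 80 nM as reference. Parasitemia measured by flow cytometry after SYTO 11 staining, with uninfected and untreated infected controls. Values standardized to chloroquine; inhibition versus untreated; IC50 from sigmoidal variable-slope fit.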
# [2] = test system: T. brucei brucei 427 strain, bloodstream stage; test: Screening of drugs against T. brucei; assay type: cell-based, Trypanosoma brucei brucei; conditions: for IC50: Trypanosoma brucei
# In short: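 Strain 427 bloodstream forms in HMI-9 were pelleted (900 g, 10 min) and seeded at 5 × 10^5/well in warm medium with serial dilutions, in triplicate. Suramin 100 μM as positive control. After 24 h, Alamar Blue added and incubated 4 h at 37 °C. Fluorescence read at Ex 530/Em 590 nm. Inhibition versus untreated; IC50 from sigmoidal variable-slope fit.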
# [3] = test system: L. infantum promastigotes; test: Anti-L. infantum promastigotes drug test; assay type: cell-based, Leishmania infantum; conditions: 48 h; for parasite-killing effect on promastigotes: data not shown
# In short: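 Promastigotes from a 4-day culture, 1 × 10^5/well, exposed to increasing concentrations for 48 h at 26 °C. Amphotericin B 0.25 μM as positive control. Cells lysed (1% Triton X-100, 2.9% sodium citrate), then 5 mM p-nitrophenyl phosphate added for 2 h at 37 °C. Stopped with 1 N NaOH and read at OD 405 nm. Inhibition calculated versus untreated controls.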
# [4] = test system: T. cruzi intracellular amastigotes; test: Drug test on intracellular amastigotes of T. cruzi; assay type: cell-based, Trypanosoma cruzi; conditions: 72 h; for inhibition of T. cruzi amastigote numbers (highest reduction): concentration not given; for IC50: Trypanosoma cruzi, Vero; for antitrypanosomal activity on T. cruzi: data not shown
# In short: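 Gamma-irradiated (2200 rad) Vero cells, 3.6 × 10^4/well, plated overnight at 37 °C, 5% CO2. […] Serial dilutions added for 72 h, in quadruplicate, with benznidazole 2 μM as control. Fluorescence read at Ex 544/Em 612 nm. Inhibition versus infected untreated wells; IC50 from sigmoidal variable-slope fit.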
# [5] = ref Barnard et al., 1993; cited from earlier work
# T. brucei [6] = conditions: ref Barnard et al., 1993; cited from earlier work
# [7] = test system: L. infantum intra-macrophage amastigotes; test: Drug test on L. infantum intra-macrophage amastigotes; assay type: cell-based, Leishmania infantum; conditions: for decrease of number of intracellular amastigotes / reduction of percentage of infected macrophages: highest non-cytotoxic dose; for IC50: Leishmania infantum, U-937, 48 h, read-out: IC50 (parasite-killing activity, L. infantum intracellular amastigotes)
# In short: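 U937 cells were PMA-differentiated (50 nM, 48 h) and infected with 6-day metacyclic promastigotes at 10:1 for 24 h, then washed. Infected cells (5 × 10^4) were treated for 48 h in chamber slides, in duplicate, at concentrations non-toxic to macrophages (MTT, 48 h). Meglumine antimoniate 273 μM as control. Methanol-fixed, Giemsa-stained; 200 cells counted for infected macrophages and amastigotes.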
# [8] = ref Schaefer et al., 2012; cited from earlier work
# BS forms of T.brucei = conditions: read-out: IC50 BS forms of T.brucei; ref Chambers et al., 2008; cited from earlier work
# T. cruzi epimastigotes = conditions: read-out: IC50 T. cruzi epimastigotes; ref Turrens, 1986; cited from earlier work
# [9] = test system: L. mexicana promastigotes; conditions: concentrations as high as 0.5 mM; ref Turrens and Cazzulo, 1987; cited from earlier work
# T. brucei [10] = conditions: read-out: IC50 T. brucei; different T. brucei strain; ref Barquilla et al., 2008; cited from earlier work
# [11] = read-out: IC50 T. cruzi intracelular amastigotes
# [12] = 24 h, read-out: IC50 T. brucei Bloodstream stage
# [13] = 24 h, read-out: IC50 T. brucei brucei
# [14] = read-out: IC50 T. cruzi amastigotes
smiles,measurement,setting,value
"O=CC[C@@H](O)[C@H](O)[C@H](O)CO [2DG, 2-deoxy-D-glucose]",P. falciparum growth inhibition,[1]; 48 h,growth inhibition values close to those obtained by CQ
same,parasite-killing activity on T. brucei,[2]; 24 h,No parasite-killing activity was detected
same,parasite-killing effect on promastigotes,[3]; 0.2 mM,slight parasite-killing effect
same,inhibition of T. cruzi amastigote numbers (highest reduction),[4],89.3%
same,IC50,[4]; [11],7270 ± 0.47 µM
"O=C(O)C(=O)CBr [3BP, 3-bromopyruvic acid]",toxicity in humans,[5],toxicity in humans
same,concentration inhibiting motility and growth of T. brucei,T. brucei [6],13.4 µM
same,decrease of number of intracellular amastigotes,"[7]; 75 μM, 48 h",78.3%
same,reduction of percentage of infected macrophages,"[7]; 75 μM, 48 h",48.4%
same,IC50,[7],24.9 µM
same,safety in rodents,[8],"apparently being safe in rodents, where only a reduction in body weight was recorded"
same,P. falciparum growth inhibition,[1]; 48 h,slight effect on parasite growth inhibition; also recorded: no efficacy
same,parasite-killing activity on T. brucei,"[2]; 24 h, concentration not given",93.2%
same,IC50,[2]; [12],76.6 µM
same,IC50,[2]; [13],76.6 µM
same,parasite-killing effect on promastigotes,[3]; 37 μM,slight parasite-killing effect
same,antitrypanosomal activity on T. cruzi,[4],did not show consistent antitrypanosomal activity; also recorded: no efficacy
"C[C@@H]1[C@H](O)[C@@H](C)/C=C/C=C/C=C/C=C/C=C/C=C/C=C/[C@H](O[C@@H]2O[C@H](C)[C@@H](O)[C@H](N)[C@@H]2O)C[C@@H]2O[C@](O)(C[C@@H](O)C[C@@H](O)[C@H](O)CC[C@@H](O)C[C@@H](O)CC(=O)O[C@H]1C)C[C@H](O)[C@H]2C(=O)O [AmB, amphotericyn B]",survival rate of L. infantum promastigotes,[3]; 0.25 μM,36%
"CCN(CC)CCCC(C)Nc1ccnc2cc(Cl)ccc12 (stereo not drawn) [CQ, chloroquine]",inhibition at 0.08 µM,"[1]; Plasmodium falciparum, 3D7, read-out: parasite growth inhibition",> 90%
"O=C(O)C(Cl)Cl [DCA, dichloroacetic acid]",decrease of number of intracellular amastigotes,"[7]; 25 mM, 48 h",90.7%
same,reduction of percentage of infected macrophages,"[7]; 25 mM, 48 h",74.4%
same,IC50,[7],632 µM
same,P. falciparum growth inhibition,[1]; 48 h,growth inhibition values close to those obtained by CQ
same,concentration achieving complete clearance of cultured T. brucei brucei,[2]; 24 h,12.5 mM
same,IC50,[2]; [12],1240 µM
same,effect on L. infantum promastigote survival,[3],did not detectably impair
same,IC50,[4]; [14],25800 µM
same,IC50,[4]; [11],25800 ± 59 µM
same,"inhibition of T. cruzi amastigotes, highest value",[4]; high concentrations (up to 100 mM),74.1%
"O=C(O)c1nn(Cc2ccc(Cl)cc2Cl)c2ccccc12 [LND, lonidamine]",IC50,BS forms of T.brucei,50 µM
same,IC50,T. cruzi epimastigotes,80 µM
same,concentration of peak antimalarial activity,[1]; 48 h,300 µM
same,IC50,[1]; Plasmodium falciparum,209 µM
same,effect on L. mexicana promastigotes,[9],only a leishmaniostatic effect was observed
same,parasite-killing activity on T. brucei,"[2]; 24 h, concentration not given",97.7%
same,IC50,[2]; [12],26.8 µM
same,IC50,[2]; [13],26.8 µM
same,effect on L. infantum promastigote survival,[3],did not detectably impair; also recorded: no effect was detected
same,inhibition of T. cruzi amastigote numbers (highest reduction),[4],99.4%
same,IC50,[4]; [14],82.4 µM
same,IC50,[4]; [11],82.4 µM
"CN(C)C(=N)N=C(N)N [MET, metformin]",P. falciparum growth inhibition,[1]; 48 h,growth inhibition values close to those obtained by CQ
same,"parasite elimination, T. brucei","[2]; 20 mM, 24 h",57%
same,IC50,[2]; [12],17300 ± 15 µM
same,effect on L. infantum promastigote survival,[3],did not detectably impair
same,IC50,[4]; [14],18500 µM
same,IC50,[4]; [11],18500 ± 18 µM
"CO[C@H]1C[C@@H]2CC[C@@H](C)[C@@](O)(O2)C(=O)C(=O)N2CCCC[C@H]2C(=O)O[C@H]([C@H](C)C[C@@H]2CC[C@@H](O)[C@H](OC)C2)CC(=O)[C@H](C)/C=C(\C)[C@@H](O)[C@@H](OC)C(=O)[C@H](C)C[C@H](C)/C=C/C=C/C=C/1C [SIR, sirolimus]",effect on parasite burden and infected macrophages,"[7]; 10 μM, data not shown",modest increase of the parasite burden and number of infected macrophages
same,anti-parasitic effect on L. infantum intra-macrophage amastigotes,"[7]; 48 h, data not shown",did not show any parasiticidal effect; also recorded: increase of parasite load
same,P. falciparum growth inhibition,[1]; 48 h,growth inhibition values close to those obtained by CQ
same,IC50,[1]; Plasmodium falciparum,~2.5 µM
same,concentration achieving complete clearance of cultured T. brucei brucei,[2]; 24 h,0.00685 mM
same,IC50,[2]; [12],2.14 µM
same,effect on L. infantum promastigote survival,[3],did not detectably impair
same,IC50,T. brucei [10],0.152 µM
same,antitrypanosomal activity on T. cruzi,[4],did not show consistent antitrypanosomal activity; also recorded: did not affect the viability
"Cc1ccc(C(=O)Nc2ccc(S(=O)(=O)O)c3cc(S(=O)(=O)O)cc(S(=O)(=O)O)c23)cc1NC(=O)c1cccc(NC(=O)Nc2cccc(C(=O)Nc3cc(C(=O)Nc4ccc(S(=O)(=O)O)c5cc(S(=O)(=O)O)cc(S(=O)(=O)O)c45)ccc3C)c2)c1 [SUR, suramin]","parasite clearance, T. brucei","[2]; 100 μM, control drug",96%
